These results are taken from ChEMBL document CHEMBL1629582, “Novel nucleotide human immunodeficiency virus reverse transcriptase inhibitor GS-9148 with a low nephrotoxic potential: characterization of renal transport and accumulation” (Antimicrob Agents Chemother, 2009).

In general, Vmax refers to the top rate of the reaction or transport when substrate is in excess. In general, CC50 refers to the concentration that lowers cell viability or growth by half. Broadly, the AUC(0-t) is exposure summed from dosing to a finite time, without extrapolation to infinity. Read a high AUC(0-t) as more exposure. In general, Km refers to the substrate concentration at which the rate is half of its maximum.

Data set [1] can be described thus: Drug uptake in human kidney cortex at 5 uM by liquid scintillation counting in presence of 500 uM of probenecid. Format: ADME, tissue-based.
The target of data set [2] is T1, Solute carrier family 22 member 6 (Homo sapiens, UniProt Q4U2R8).
T1 sequence (Q4U2R8 whole entry): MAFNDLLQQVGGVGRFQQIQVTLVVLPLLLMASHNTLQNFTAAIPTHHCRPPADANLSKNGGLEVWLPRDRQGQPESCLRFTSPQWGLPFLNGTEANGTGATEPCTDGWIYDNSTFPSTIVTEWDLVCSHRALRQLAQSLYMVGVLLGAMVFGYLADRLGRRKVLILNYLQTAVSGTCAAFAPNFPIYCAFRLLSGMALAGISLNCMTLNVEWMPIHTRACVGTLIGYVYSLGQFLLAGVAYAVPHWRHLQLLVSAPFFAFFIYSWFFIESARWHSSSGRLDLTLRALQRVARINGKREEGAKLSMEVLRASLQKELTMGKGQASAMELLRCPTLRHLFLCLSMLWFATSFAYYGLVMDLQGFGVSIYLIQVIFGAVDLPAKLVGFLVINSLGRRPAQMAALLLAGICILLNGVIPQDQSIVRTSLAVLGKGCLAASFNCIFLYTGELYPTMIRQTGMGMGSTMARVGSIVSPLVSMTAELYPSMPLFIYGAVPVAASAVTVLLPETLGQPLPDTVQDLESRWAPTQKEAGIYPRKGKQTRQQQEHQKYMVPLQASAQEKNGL
Description: Activity of human OAT1 transfected in CHO cells measured per 10^6 cells. Format: cell-based. In short, it runs like this: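 Radiolabelled substrate at various concentrations incubated 20 min at 37°C with CHO cells stably expressing hOAT1 in Waymouth buffer (pH 7.2). Cells washed in ice-cold PBS, lysed in 0.3% Triton X-100, uptake read by scintillation counting. Km and Vmax fitted by Michaelis-Menten. Two independent experiments in duplicate, mean ± SD.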

A short description of data set [3]: Cytotoxicity against CHO cells after 120 hrs by Cell-Titer Glo assay. Format: cell-based, Cricetulus griseus. The conditions noted are these: chinese hamster. In short, it runs like this: (§1)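 CHO cells carrying hOAT1 or empty vector were seeded in parallel at 3 × 10³/well. After 24 h, serial drug dilutions were added in triplicate and incubated 120 h. Viability was read by luminescence relative to untreated wells. CC50 was taken by nonlinear regression from two independent experiments, mean ± SD.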

Data set [4] can be described thus: Cellular uptake in BHK21 cells expressing hOAT3 at 10 uM by liquid scintillation counting in presence of 500 uM of probenecid relative to control. The conditions noted are these: hamster, bhk-21, 10 µM. Format: ADME, cell-based, Mesocricetus auratus. In short, it runs like this:
(§2)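 Radiolabeled nucleotide at 10 μM was incubated at 37°C in Waymouth buffer pH 7.2 with transporter-expressing cells (CHO-hOAT1 or BHK-hOAT3) and matching empty-vector control cells, with or without 500 μM probenecid. Uptake was sampled at several time points, with longer times for hOAT3. Washed cells were lysed in Triton X-100 and counted by scintillation. Two independent experiments in duplicate, mean ± SD; two-tailed paired t test.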

In the next data set the test system is OAT1. Description: Cytotoxicity against CHO cells expressing hOAT1 after 120 hrs by Cell-Titer Glo assay. Format: ADME, cell-based, Cricetulus griseus. The conditions noted are these: chinese hamster. In short, it runs like this: as §1
The test system of data set [5] is CHO. As to the kind of experiment: Cellular uptake in CHO cells expressing hOAT1 at 10 uM by liquid scintillation counting relative to control. Format: ADME, cell-based, Cricetulus griseus. The conditions noted are these: chinese hamster. In short, it runs like this:
as §2

Data set [6] can be described thus: Cellular uptake in BHK21 cells expressing hOAT3 at 10 uM by liquid scintillation counting relative to control. The following applies: hamster, bhk-21, 10 µM. Format: ADME, cell-based, Mesocricetus auratus. In short, it runs like this:
as §2

The nature of data set [7]: Percent of urinary material present as GS-9148 in dog urine at 3 mg/kg, po.
Data set [8] in a line: AUC (0 to 24 hrs) in dog at 3 mg/kg, po. Format: ADME, organism-based, Canis lupus familiaris. Also on record: time < 24 hr, dose 3 mg/kg, route oral. The following applies: plasma.
The nature of data set [9]: Cellular uptake in human HEK293T cells expressing MRP4 efflux transporter at 5 uM by liquid scintillation counting relative to control. The conditions noted are these: hek-293t.
Data set [10] is described as follows: Cellular uptake in human HEK293T cells expressing MRP4 efflux transporter at 5 uM by liquid scintillation counting in presence of 30 uM efflux inhibitor MK-571 relative to control. The conditions noted are these: hek-293t.
The nature of data set [11]: Drug level in dog kidney at 3 mg/kg, po after 24 hrs by liquid scintillation counting. Format: ADME, organism-based, Canis lupus familiaris. The conditions noted are these: in vivo. Also on record: dose 3 mg/kg, route oral. In short, it runs like this: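 Three fasted dogs were given 3.0 mg/kg [14C]prodrug (10 μCi/kg) orally in 50 mM citrate pH 2.2. Kidneys were excised at 24 h, rinsed, blotted and weighed, then combusted and counted by scintillation. Values are μg equivalents per gram tissue, mean ± SD of three dogs.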

Data set [12] is described as follows: Cellular uptake in human HEK293T cells expressing MRP4 efflux transporter assessed as accumulation of GS-9148 metabolite at 5 uM by liquid scintillation counting relative to control. Format: ADME, cell-based. The conditions noted are these: hek-293t.
A short description of data set [13]: Renal clearance in dog urine at 3 mg/kg, po. Details: dose 3 mg/kg, route oral; call rule not given here. The conditions noted are these: read-out: CL_renal (converted). Format: ADME, organism-based, Canis lupus familiaris. In short, it runs like this: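 Fasted dogs were given 3.0 mg/kg [14C]prodrug (10 μCi/kg) in 50 mM citrate pH 2.2 by oral gavage. Urine was collected on dry ice over 0–8 and 8–24 h and counted by scintillation. Parent nucleotide in pooled 0–24 h urine was measured by radio-HPLC on a C18 column with an ammonium formate/acetonitrile gradient. Renal clearance = 24-h urinary amount / 24-h plasma exposure / body weight; three dogs.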

Data set [14] relates to CHO. As to the kind of experiment: Cellular uptake in CHO cells expressing hOAT1 at 10 uM by liquid scintillation counting in presence of 500 uM of probenecid relative to control. Format: ADME, cell-based, Cricetulus griseus. The following applies: chinese hamster. In short, it runs like this:
as §2

Another data set has as its target T2, OAT1 (SLC22A6) (Homo sapiens, UniProt Q4U2R8).
T2 sequence (Q4U2R8 whole entry): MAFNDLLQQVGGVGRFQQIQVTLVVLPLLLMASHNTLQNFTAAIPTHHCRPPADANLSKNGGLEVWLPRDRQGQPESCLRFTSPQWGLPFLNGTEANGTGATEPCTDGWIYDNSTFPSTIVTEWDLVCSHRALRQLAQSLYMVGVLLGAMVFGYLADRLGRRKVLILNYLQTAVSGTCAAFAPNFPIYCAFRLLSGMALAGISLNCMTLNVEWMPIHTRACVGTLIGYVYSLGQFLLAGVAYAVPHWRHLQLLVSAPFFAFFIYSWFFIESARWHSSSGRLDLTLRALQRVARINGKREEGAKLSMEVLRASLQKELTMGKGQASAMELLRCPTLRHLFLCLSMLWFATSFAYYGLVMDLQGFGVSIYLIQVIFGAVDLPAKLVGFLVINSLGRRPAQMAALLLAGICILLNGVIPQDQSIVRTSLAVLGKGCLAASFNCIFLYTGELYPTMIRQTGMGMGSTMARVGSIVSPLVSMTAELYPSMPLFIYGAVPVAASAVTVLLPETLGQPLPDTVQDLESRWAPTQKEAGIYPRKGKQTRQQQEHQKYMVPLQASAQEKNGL
Description: (§3) Activity of human OAT1 transfected in CHO cells. Format: cell-based. In short, it runs like this:
(§4)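 CHO cells stably transfected with human OAT1, with empty-vector CHO cells run in parallel, seeded 48 h ahead. Radiolabeled substrate was given at a range of concentrations for 20 min at 37°C in Waymouth buffer pH 7.2. Cells were washed in ice-cold PBS, lysed in Triton X-100 and counted by scintillation. Km and Vmax came from Michaelis-Menten fitting; two independent experiments in duplicate, mean ± SD.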

Substrate in data set [15]: Nc1ncnc2c1ncn2[C@@H]1O[C@H](OCP(=O)(O)O)C=C1F
Described as §3. Format: cell-based. In short, it runs like this:
as §4

Substrate in data set [16]: C[C@H](Cn1cnc2c(N)ncnc21)OCP(=O)(O)O
As to the kind of experiment: (§5) Activity of human OAT3 transfected in BHK-21 cells. Format: cell-based. In short, it runs like this: (§6)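 BHK-21 cells stably transfected with human OAT3 (the clone with highest probenecid-sensitive uptake), with empty-vector BHK cells in parallel, seeded on fibronectin 24 h ahead. Radiolabeled substrate was given at a range of concentrations for 120 min at 37°C in Waymouth buffer pH 7.2. Lysates were counted by scintillation. Km and Vmax came from Michaelis-Menten fitting; two independent experiments in duplicate.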

Substrate in data set [17]: Nc1ncnc2c1ncn2CCOCP(=O)(O)O
The description is as §5. Format: cell-based. In short, it runs like this: as §6

Substrate in data set [18]: Nc1ncnc2c1ncn2[C@@H]1O[C@H](OCP(=O)(O)O)C=C1F
Described as §5. Format: cell-based. In short, it runs like this: as §6

Where only a bound is given, the exact number is not on record here.

Turning to `Nc1ncnc2c1ncn2CCOCP(=O)(O)O` [ADEFOVIR], in data set [1], the Drug uptake result is recorded as “Active”. For the same molecule, the Vmax in [2] was 46 pmol/min. Besides, the CC50 at 120 h in data set [3] is ≥ 2000 µM.

As for `Nc1ncnc2c1ncn2[C@@H]1O[C@H](OCP(=O)(O)O)C=C1F` [GS-9148], the Drug uptake result in data set [4] is “Not Active”; in the data set on CHO [5] it was “Active”; in data set [6], “Active”; in data set [9], “Not Active”; in data set [10] it was “Active”; in data set [11], 2.49 µg/g. In addition, the Drug uptake result in data set [12] is given as “Active”; in the data set on CHO [14] it was “Not Active”. For the same molecule, in the data set with OAT1, the midpoint of cytotoxicity, the CC50 at 120 h, lay at 435 µM. The molecule also yielded a percent of urinary material as GS-9148 in [7] of 84%. In addition, in data set [8], the AUC(0-t) at 24 h is 4.9 µM·h. Moreover, the CL renal in data set [13] was 7.83 mL/min/kg.

As for `C[C@H](Cn1cnc2c(N)ncnc21)OCP(=O)(O)O` [TENOFOVIR ANHYDROUS], the Km on OAT1 (SLC22A6) was determined as 33.8 µM. Further, in data set [2], the Vmax was found to be 110 pmol/min.

In the case of `Nc1ccn(C[C@@H](CO)OCP(=O)(O)O)c(=O)n1.O.O` [CIDOFOVIR], the CC50 at 120 h with OAT1 turned out to be 3 µM; in data set [3], 520 µM. Also, the Vmax in [2] turned out to be 103 pmol/min.

B1: Solute carrier family 22 member 6 (Homo sapiens) (protein)
chain: MAFNDLLQQVGGVGRFQQIQVTLVVLPLLLMASHNTLQNFTAAIPTHHCRPPADANLSKNGGLEVWLPRDRQGQPESCLRFTSPQWGLPFLNGTEANGTGATEPCTDGWIYDNSTFPSTIVTEWDLVCSHRALRQLAQSLYMVGVLLGAMVFGYLADRLGRRKVLILNYLQTAVSGTCAAFAPNFPIYCAFRLLSGMALAGISLNCMTLNVEWMPIHTRACVGTLIGYVYSLGQFLLAGVAYAVPHWRHLQLLVSAPFFAFFIYSWFFIESARWHSSSGRLDLTLRALQRVARINGKREEGAKLSMEVLRASLQKELTMGKGQASAMELLRCPTLRHLFLCLSMLWFATSFAYYGLVMDLQGFGVSIYLIQVIFGAVDLPAKLVGFLVINSLGRRPAQMAALLLAGICILLNGVIPQDQSIVRTSLAVLGKGCLAASFNCIFLYTGELYPTMIRQTGMGMGSTMARVGSIVSPLVSMTAELYPSMPLFIYGAVPVAASAVTVLLPETLGQPLPDTVQDLESRWAPTQKEAGIYPRKGKQTRQQQEHQKYMVPLQASAQEKNGL
For B1, in data set [15], the Km amounted to 259 µM and the Vmax turned out to be 7.8e-06 µmol/min.

B2: Organic anion transporter 3 (Homo sapiens) (protein)
chain: MTFSEILDRVGSMGHFQFLHVAILGLPILNMANHNLLQIFTAATPVHHCRPPHNASTGPWVLPMGPNGKPERCLRFVHPPNASLPNDTQRAMEPCLDGWVYNSTKDSIVTEWDLVCNSNKLKEMAQSIFMAGILIGGLVLGDLSDRFGRRPILTCSYLLLAASGSGAAFSPTFPIYMVFRFLCGFGISGITLSTVILNVEWVPTRMRAIMSTALGYCYTFGQFILPGLAYAIPQWRWLQLTVSIPFFVFFLSSWWTPESIRWLVLSGKSSKALKILRRVAVFNGKKEEGERLSLEELKLNLQKEISLAKAKYTASDLFRIPMLRRMTFCLSLAWFATGFAYYSLAMGVEEFGVNLYILQIIFGGVDVPAKFITILSLSYLGRHTTQAAALLLAGGAILALTFVPLDLQTVRTVLAVFGKGCLSSSFSCLFLYTSELYPTVIRQTGMGVSNLWTRVGSMVSPLVKITGEVQPFIPNIIYGITALLGGSAALFLPETLNQPLPETIEDLENWSLRAKKPKQEPEVEKASQRIPLQPHGPGLGSS
Turning to B2, the Km in data set [16] worked out at 770 µM; in data set [17] it was 1220 µM; in [18], 1220 µM. For the same molecule, the maximum rate (Vmax) in data set [16] was found to be 2.87e-05 µmol/min; in data set [17], 0.000131 µmol/min; in data set [18], 1.95e-05 µmol/min.
